CaV13 ICDI inh = Disruptors of the CACNA1D IQ motif to Ca2+-dependent inactivation inhibitor domain association, primary screening, Förster resonance energy transfer in intact living …. HEK cells, CFP/YFP FRET ICDI-IQ, plate reader, 10 min; percent FRET-ratio fall versus neutral wells. inhibition, % at 12.3 µM. hit rate 0.098% among 340,000. AID 743397;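 active = mean replicate inhibition of at least 30% and at least 1% of replicates passing that level; inconclusive = only one of the two criteria is met; inactive = neither criterion is met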
RanGTP-Imp inh = disruptors of Ran-importin-beta complex formation – biochemical, FRET, CFP-Ran, YFP-importin-beta, homogeneous, primary screen | cell-free CFP-Ran/YFP-importin-beta FRET ratio | inhibition, % (test concentration not listed) | hit rate 1.1% among 300,000 | AID 2216;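 active = more than half of the replicate wells show a fall in the fluorescence ratio signal beyond about 16%, limit read from the data, passing the limit was not always enough; inconclusive = exactly half of the replicate wells pass the set limit; inactive = fewer than half of replicates pass the limit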
Runt-CBFb FRET = blocks binding of human RUNX1 Runt domain to CBFb; Q01196+Q13951; Cerulean-Runt/Venus-CBFb FRET ratio 530/480, 1 h; inhibition, % at 20 µM; hit rate 0.46% among 220,000; AID 1496;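 active = inhibition over about 50% at 20 µM in the single-dose screen, limit read from the data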
Target sequence (Q01196 whole entry, looked up, the tested form may be a part): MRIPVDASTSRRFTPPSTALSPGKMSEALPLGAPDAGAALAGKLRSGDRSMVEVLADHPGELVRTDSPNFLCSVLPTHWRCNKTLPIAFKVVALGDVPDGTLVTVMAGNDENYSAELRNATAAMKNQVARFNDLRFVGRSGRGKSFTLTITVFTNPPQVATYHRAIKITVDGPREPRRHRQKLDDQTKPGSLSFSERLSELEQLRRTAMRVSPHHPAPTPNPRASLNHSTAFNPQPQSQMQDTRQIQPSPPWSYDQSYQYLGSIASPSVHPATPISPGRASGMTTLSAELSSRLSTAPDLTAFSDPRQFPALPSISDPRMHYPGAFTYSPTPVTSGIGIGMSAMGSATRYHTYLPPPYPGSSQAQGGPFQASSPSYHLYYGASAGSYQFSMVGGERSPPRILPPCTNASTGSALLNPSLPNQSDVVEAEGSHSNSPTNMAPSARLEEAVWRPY
Target sequence (Q13951 whole entry, looked up, the tested form may be a part): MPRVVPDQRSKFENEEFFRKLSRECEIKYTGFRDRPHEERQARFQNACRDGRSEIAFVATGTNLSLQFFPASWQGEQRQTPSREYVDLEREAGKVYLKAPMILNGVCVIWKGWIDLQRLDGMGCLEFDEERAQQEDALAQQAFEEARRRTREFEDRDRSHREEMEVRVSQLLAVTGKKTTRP
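Reagent – Venus-CBFb binding partner, 100 nM · Assay system – Cerulean-tagged RUNX1 Runt domain (FRET donor) fusion protein · Input – 100 nM per protein · Incubation – two 1 h room-temperature incubations shielded from light · Measured by – FRET fluorescence · Medium – Tris buffer pH 7.5 with salts and BSA · Benchmarks – unlabeled CBFb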
Runt-SMMHC FRET = Runt domain-CBFb-SMMHC interaction inhibition. Q01196+Q13951. Cerulean-Runt/Venus-CBFb-SMMHC FRET ratio 530/480, 1 h. inhibition, % at 20 µM. hit rate 0.74% among 220,000. AID 1434;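 active = mean inhibition across duplicate retests at 20 µM reaching about 50%, limit read from the data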;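 note: inhibitors lower the FRET ratio by blocking Runt binding to CBFb-SMMHC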
Of the large screens only hits and unclear results are named; the others gave an inactive call. Only some compounds are listed: those with a hit (about 1.2% of all), similar ones and a draw of the others.

O=c1cc(O)sc2ccccc12	RanGTP-Imp inh 16
CC(C)CC(=O)NC(Nc1ccccc1F)C(Cl)(Cl)Cl (centres undefined)	none (no result: CaV13 ICDI inh)
COc1cc2ccc(=O)oc2c(O[C@@H]2O[C@H](CO)[C@@H](O)[C@H](O)[C@H]2O)c1O	RanGTP-Imp inh 118.8 (no result: Runt-CBFb FRET, Runt-SMMHC FRET)
O=c1c2ccccc2[nH]c2ccc(F)cc12	RanGTP-Imp inh 116, Runt-SMMHC FRET 87
CCCCCCNC(=O)C(C#N)c1nc2ccccc2nc1N1CCCC1 (centres undefined)	RanGTP-Imp inh 24 (no result: CaV13 ICDI inh)
C=Cc1ccc(Cn2c(C)c(C(=O)NCc3cccc(C(F)(F)F)c3)sc2=O)cc1	none (no result: RanGTP-Imp inh, Runt-CBFb FRET, Runt-SMMHC FRET)
COc1ccc(C2CC(=O)C3=C(C2)Nc2ccccc2N(C(=O)C2CC2)C3c2cccnc2)cc1OC (centres undefined)	none
CN(C(=O)CNC(=O)c1ccc(Br)o1)C1CCCCC1	none (no result: RanGTP-Imp inh, Runt-CBFb FRET, Runt-SMMHC FRET)
COc1cccc2c(=O)c3c(cnn3C)n(C)c12	CaV13 ICDI inh 35, RanGTP-Imp inh 126, Runt-SMMHC FRET 62
COc1ccccc1CCn1cnc(-c2cccc(F)c2)c1CC(C)C	none (no result: RanGTP-Imp inh, Runt-CBFb FRET, Runt-SMMHC FRET)
COC(=O)C1=CN(C)C=C(C(=O)OC)C1c1ccsc1	RanGTP-Imp inh 33, Runt-CBFb FRET 108, Runt-SMMHC FRET 61 (no result: CaV13 ICDI inh)
N=c1c(C(=O)NCc2ccccc2)cc2c(=O)n3ccccc3nc2n1CCCN1CCOCC1	Runt-CBFb FRET 58 (no result: CaV13 ICDI inh, RanGTP-Imp inh)
CC(OC(=O)/C(C#N)=C/c1ccc(N(C)C)cc1)C(=O)NCc1ccco1 (centres undefined)	none (no result: Runt-CBFb FRET, Runt-SMMHC FRET)
CCN1CCN(c2nc3ccccc3nc2C(C#N)S(=O)(=O)c2ccc(C)c(C)c2)CC1 (centres undefined)	RanGTP-Imp inh 75.2
COc1cc(C(c2c(C(=O)O)[nH]c3ccccc23)c2c(C(=O)O)[nH]c3ccccc23)ccc1OCc1ccccc1	CaV13 ICDI inh 103 (no result: Runt-CBFb FRET, Runt-SMMHC FRET)
O=c1c2c([nH]c3ccccc13)CCC2	none (no result: Runt-CBFb FRET, Runt-SMMHC FRET)
Cc1nc2sc(C(=O)c3ccccc3)c(N)c2c(C)c1C	Runt-CBFb FRET 53.9
COCCNC(=O)/C(C#N)=C/c1ccc(N2CCOCC2)o1	RanGTP-Imp inh 50
COc1cc(NS(=O)(=O)c2ccc(Br)cc2)c(OC)cc1NC(=O)c1ccco1	none
CSc1ccc(Cn2c(C)c(C(=O)NCc3cccc(Cl)c3)sc2=O)cc1	CaV13 ICDI inh 42 (no result: RanGTP-Imp inh, Runt-CBFb FRET, Runt-SMMHC FRET)
N#CC1=C(N)Oc2cc3ccccc3cc2C1c1cccs1 (centres undefined)	none
COc1ccc(C(C(=O)NC(C)C)N(C(=O)CCC(=O)Nc2nccs2)c2ccccc2F)cc1 (centres undefined)	none
CCOC(=O)N1CCN(c2nc3ccccc3nc2C(C#N)C(=O)NCCc2ccccc2)CC1 (centres undefined)	none (no result: CaV13 ICDI inh)
CCN(CC)c1ccc(/C=C(\C#N)C(=O)NCc2ccco2)cc1	Runt-SMMHC FRET 60 (no result: RanGTP-Imp inh)
CC(=O)NC1=NN(C(C)=O)C2(S1)C(=O)N(C(C)=O)c1ccc(C)cc12 (centres undefined)	none
N#CC(c1nc2ccccc2nc1OCCO)S(=O)(=O)c1ccccc1 (centres undefined)	RanGTP-Imp inh 23.5
C=Cc1ccc(Cn2c(C)c(C(=O)NCc3cccc(C)c3)sc2=O)cc1	CaV13 ICDI inh 69 (no result: RanGTP-Imp inh, Runt-CBFb FRET, Runt-SMMHC FRET)
Cc1c(O)ccc2cc(S(=O)(=O)c3ccccc3)c(=O)oc12	CaV13 ICDI inh 34, RanGTP-Imp inh 132 (no result: Runt-CBFb FRET, Runt-SMMHC FRET)
CCOC(=O)[C@]12CCCC=C1N(CCc1ccc(OC)c(OC)c1)C(=O)[C@H](CC(=O)N1CCN(C(=O)C3CC3)CC1)C2	none (no result: RanGTP-Imp inh, Runt-CBFb FRET, Runt-SMMHC FRET)
CC(C)(C)c1ccc(CC(=O)N2CCC2(C)C(=O)NS(=O)(=O)c2ccc(C#N)cc2)cc1 (centres undefined)	none (no result: RanGTP-Imp inh, Runt-CBFb FRET, Runt-SMMHC FRET)
O=S(=O)(Nc1nnc(C2CCCCC2)s1)c1ccc(F)cc1	none (no result: Runt-CBFb FRET, Runt-SMMHC FRET)
CN1CC2(Cc3c1ccc1ccccc31)C(=O)OC(C)(C)OC2=O	Runt-SMMHC FRET 112.6
CC(=O)Oc1ccc2cc(-c3ccccc3)c(=O)oc2c1	RanGTP-Imp inh 81, Runt-SMMHC FRET 81
CCOC(=O)C1(C)CCCCCN1C(=O)c1csnn1 (centres undefined)	none (no result: RanGTP-Imp inh, Runt-CBFb FRET, Runt-SMMHC FRET)
Cc1ccc(S(=O)(=O)C(C#N)c2nc3ccccc3nc2N2CC(C)OC(C)C2)cc1C (centres undefined)	none
O=C(O)CC(CN1C(=O)c2ccccc2C1=O)c1ccccc1 (centres undefined)	none (no result: Runt-CBFb FRET, Runt-SMMHC FRET)
O=C1c2ccccc2C(Nc2ccc(F)cc2F)N1CCN1CCOCC1 (centres undefined)	none
COC(=O)c1c(-c2ccc(S(C)(=O)=O)cc2)sc2ccc(OC)cc12	none (no result: RanGTP-Imp inh, Runt-CBFb FRET, Runt-SMMHC FRET)

Assay outcomes: PubChem BioAssay, several laboratories
